# In the library only some 2.4% were active in any assay of this set; here they are far more common.
# rRNA inh HTS: reduced GFP signal of wild-type E. coli, primary screen, bacterial rRNA inhibitor project, GFP/RFP fluorescence, OD600, single point. E. coli WT GFP vs humanized-ribosome RFP mutants, 24 h; hits give low values; DMSO median 0, no signal -100. GFP signal change (wild-type ribosome), % (test concentration not listed). actives 1.6% (n = 350,000);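 active = significant combined selectivity score with lowered wild-type GFP, culture density cut under 30%, mutant RFP and density less affected; inactive = any of these conditions unmet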
# ARNT-TACC3 inh: disruptors of ARNT/TACC3 protein interaction, primary screen, biochemical, AlphaScreen, single concentration. AlphaScreen His-ARNT PAS-B/GST-TACC3 binding, luminescence; TACC3 fragment carries E629A point mutation. actives 0.66% (n = 390,000). AID 623870, 2012. inhibition, % at 9.99 µM;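 active = mean inhibition of replicates at least 50% and at least half of replicates each reaching 50%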;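 also: 0% = complete ARNT plus TACC3 wells and 100% = ARNT alone without TACC3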
# PGC1a acetyl inh: inhibitors of PGC1a acetylation signal, primary screen, cell-based, U2OS, AlphaScreen, inhibitor mode | actives 0.17% (n = 350,000) | inhibition, % at 15.6 µM | AID 651687, 2012 | AlphaScreen anti-acetyl-lysine; with virally co-expressed GCN5 acetyltransferase;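 active = every replicate shows inhibition of at least 40%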;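 also: 0% = neutral control wells and 100% = positive control wells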
# CASP6 VEID inh: human caspase-6 inhibitors, primary screen, biochemical, VEID-R110 fluorescence, single point, set 2 | P55212 | purified caspase-6, Z-VEID-R110 cleavage fluorescence | inhibition, % at 12.5 µM | actives 0.53% (n = 350,000) | AID 686996, 2013;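 active = mean inhibition across replicates at least about 35%, with every replicate also reaching that limit, limit read from the data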;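 also: 0% = median of neutral control wells and 100% = no fluorescence left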
# Target sequence (P55212 24-179 limits assumed): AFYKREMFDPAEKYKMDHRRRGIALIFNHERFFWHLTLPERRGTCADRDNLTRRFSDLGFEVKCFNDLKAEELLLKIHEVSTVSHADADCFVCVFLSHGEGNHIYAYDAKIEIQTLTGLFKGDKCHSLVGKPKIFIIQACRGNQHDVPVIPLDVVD
# Target sequence (P55212 194-293 limits assumed): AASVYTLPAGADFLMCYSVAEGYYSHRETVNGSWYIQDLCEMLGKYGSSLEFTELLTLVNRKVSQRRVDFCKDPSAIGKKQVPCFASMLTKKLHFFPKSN
# S100A4 MyoIIA: inhibitors of S100A4-myosin IIA peptide binding, primary screen, biochemical, fluorescence polarization, TAMRA-MyoIIA peptide; Protein S100-A4 (Homo sapiens), P26447; inhibition, % at 10.7 µM; actives 0.14% (n = 360,000); AID 652163, 2013;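 active = mean inhibition of at least 70% across replicates, with every replicate also reaching that level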
# Target sequence (P26447 whole entry, looked up): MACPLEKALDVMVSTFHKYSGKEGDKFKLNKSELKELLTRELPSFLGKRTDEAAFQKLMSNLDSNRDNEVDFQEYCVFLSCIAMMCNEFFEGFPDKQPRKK
#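 System – human S100A4 monomer protein, biochemical binding assay · Buffer or medium – Calcium-containing HEPES buffer, pH 7.2 · Timing – 5 min between mix addition and reading · Also added – TAMRA-labelled myosin IIA heavy-chain peptide probe, 5 nM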
# ERAP1 HTS inh: human ERAP1 aminopeptidase inhibitors, primary screen, biochemical, single point, plate reader; Endoplasmic reticulum aminopeptidase 1 (Homo sapiens), Q9NZ08; recombinant ERAP1, Leu-AMC fluorescence, 60 min; inhibition, % at 10.7 µM; actives 0.15% (n = 340,000); AID 652197, 2013;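 active = mean replicate inhibition of at least 30%, or all replicates individually reaching that 30% level; inactive = mean below 30% and not every replicate reaching it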;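 also: 0% = neutral control wells and 100% = L-leucinethiol positive control wells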
# The depositor's hits bear a star; x = not tested or not shown; ! = repeats disagree.
SMILES,rRNA inh HTS,ARNT-TACC3 inh,PGC1a acetyl inh,CASP6 VEID inh,S100A4 MyoIIA,ERAP1 HTS inh
CCCC#Cc1cnc2c(c1)C(=O)N([C@H](C)CO)C[C@@H](C)[C@H](CN(C)C(=O)c1cccnc1)O2,-1,-9,1,-5,12,-3
CNC(=S)N(CCc1cccc(C)c1)Cc1cc2cc(OC)c(OC)cc2[nH]c1=O,-14,4,x,1,2,5
Cc1ccc(C(=O)NCc2ccco2)cc1,11,-10,x,-1,-4,-2
COc1cccc(S(=O)(=O)Nc2ccc3c(c2)C(=O)N(C)C[C@H](OC)[C@@H](C)CN[C@@H](C)CO3)c1,-2,-2,-10,2,-3,-2
COc1ccc2c(c1)c(=O)oc1c(C)c(OCc3cc(C(=O)O)oc3C)ccc12,-18,1,-1,51*,10,-2
C[C@H](CO)N1C[C@H](C)[C@@H](CN(C)C(=O)Nc2cccc3ccccc23)Oc2c(NC(=O)C3CCOCC3)cccc2C1=O,0,16,0,52*,-3,x
Cc1oc(-c2ccccc2Cl)nc1CSCC(=O)O,-3,-5,5,-3,186*,2
CCCC(=O)N1CCC2(CC1)CN(S(C)(=O)=O)[C@@H](CO)c1c2c2ccc(OC)cc2n1C,-3,x,4,x,x,x
COc1ccc(C(=O)Nc2ccc(S(=O)(=O)Nc3cnc4ccccc4n3)cc2)cc1,-8,-3,28,2,12,0
COc1ccccc1C(=O)Nc1ccc2c(c1)OC[C@@H](C)N(CC1CC1)C[C@H](C)[C@@H](OC)CN(C)C2=O,-7,x,-11,x,x,x
C[C@H]1CN([C@@H](C)CO)C(=O)c2cccc(NS(=O)(=O)c3ccc(F)cc3)c2O[C@H]1CN(C)Cc1ccc(C(=O)O)cc1,8,-8,5,2,-4,1
C[C@@H]1CN([C@H](C)CO)C(=O)c2cc(-c3ccncc3)cnc2O[C@@H]1CN(C)C(=O)C1CCCCC1,4,x,5,0,-7,1
O=C(C[C@@H]1C[C@@H]2c3cc(NC(=O)CC4CC4)ccc3O[C@@H]2[C@H](CO)O1)NCc1ccccn1,0,4,-3,x,2,x
NC(=S)N/N=C/c1ccc(-c2cc(Cl)cc(Cl)c2)o1,x,-24,-18,x,x,x
Cc1ccc(S(=O)(=O)Nc2ccc3c(c2)C(=O)N([C@H](C)CO)C[C@@H](C)[C@H](CN(C)Cc2ccc4c(c2)OCO4)OCCCC[C@H](C)O3)cc1,0,4,x,-1,24,-1
Cc1ccccc1S(=O)(=O)N1C[C@@H](O)COC[C@@H]2O[C@H](CC(=O)N3CCCCC3)CC[C@H]21,3,-3,11,-2,2,3
CCCNC(=O)N1CCC2(CC1)CN(Cc1ccccc1)[C@@H](CO)c1[nH]c3cc(OC)ccc3c12,0,x,x,0,-32,-4
CSc1ccccc1NC(=O)Nc1cccc(F)c1,1,x,x,0,1,5
Cc1ccc2c(c1)c1nnc(SCC(=O)N3CCCc4ccccc43)nc1n2CC(=O)O,6,67*,x,6,3,5
CCN(c1ccccc1)c1cc2ccccc2c(=O)[nH]1,4,33,-8,65*,3,-12
O=C(COc1ccccc1Cl)NC(=S)N1CCc2ccccc21,-52*,-4,x,0,-1,-3
Cc1ccccc1S(=O)(=O)N1C[C@@H](O)COC[C@H]2O[C@H](CC(=O)NCc3ccccc3Cl)CC[C@@H]21,-2,3,-1,-1,7,3
C=C(C)C(=O)Nc1cccc(C2=NOC3(C2)C[C@@H](C(N)=O)N(C(=O)C(=C)C)C3)c1 (stereo partly specified),12,-5,-1,38*,-2,-2
CSCC[C@H](NS(=O)(=O)c1ccc(C(C)=O)cc1)c1nnc2ccccn12,4,-8,-4,37*,3,0
C/C(=N\NC(=O)c1cc(O)cc(O)c1)c1ccc(NC(=O)Cc2ccccc2)cc1,11,35,x,71*,-5,-2
SMILES,rRNA inh HTS,ARNT-TACC3 inh,PGC1a acetyl inh,CASP6 VEID inh,S100A4 MyoIIA,ERAP1 HTS inh
Cc1cc(C)cc(-n2c(C)cc(/C=N\NC(=O)COc3cccc4cccnc34)c2C)c1,-21*,3,1,2,-5,-3
O=C(Nc1ccc(Cl)cc1)Nc1ccc(-c2cnco2)cc1,-22*,2,x,0,4,2
Oc1ccc(/C=N/Nc2cc(N3CCOCC3)nc(N3CCOCC3)n2)cc1O,-25*,20,x,6,7,0
CCOc1ccc(Nc2nc(NCc3ccco3)nc(N)c2[N+](=O)[O-])cc1,22,-3,72*,2,1,-4
O=C(NNC(=S)NC(=O)c1cccnc1)c1ccc(Cl)cc1,x,-10,-3,x,x,x
Cc1ccc(C(O)Cn2cc([N+](=O)[O-])nc2C)cc1 (stereo unspecified),-1,-5,-3,1,0,1
COc1ccccc1-c1nnc(C2CCN(S(=O)(=O)c3ccccc3[N+](=O)[O-])CC2)o1,-18*,5,-4,3,-2,-3
CO[C@H]1CN(C)C(=O)c2ccc(NS(=O)(=O)c3ccc(Cl)cc3)cc2OC[C@@H](C)N(C(=O)NC(C)C)C[C@H]1C,-5,-1,7,0,5,0
CN(C)S(=O)(=O)c1ccc(Cl)c(NC(=O)CSc2nnnn2-c2ccc(O)cc2)c1,-29*,2,x,0,-2,14
O=C(COc1ccccc1)Nc1ccc2[nH]ncc2c1,0,0,x,1,-2,1
COc1ccc(C(=O)Cn2nnc(-c3ccccc3NC(=O)C3CC3)n2)cc1,x,12,-12,x,x,x
Fc1ccc(-c2nn(-c3ccccc3)cc2CNCc2ccccc2)cc1,-38,7,3,0,-10,-3
CC(C)C(=O)Nc1nnc(NC(=S)Nc2ccccc2)s1,-34*,5,9,-1,-4,6
COc1cc(CN2CCN(Cc3ccccc3C(F)(F)F)CC2)cc(OC)c1OC,3,3,63*,-4,1,-1

# Screening data from PubChem.
